Results published in ChEMBL document CHEMBL4431335, “Synthesis and trypanocidal activity of novel benzimidazole derivatives” (Bioorg Med Chem Lett, 2016).

Assays:
[1] = Cytotoxicity against mouse J774 cells assessed as decrease in cell viability after 24 hrs by resazurin assay; type: cell-based
Summary of the method: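 Mouse J774 macrophages were grown in DMEM with 10% FBS and treated with a range of compound concentrations for 24 h at 37 °C, 5% CO₂, with final DMSO below 1%. Untreated cells served as controls. Resazurin was added for 3 h and fluorescence was read (535/590 nm). Cytotoxicity was scored as % metabolic reduction versus untreated cells, and CC50 was derived.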

Trypanosoma cruzi [2] = assay: Antitrypanosomal activity against epimastigote forms of Trypanosoma cruzi INC-5 isolated from chagas disease patient after 24 hrs by resazurin dye based spectrophotometric analysis; type: functional, organism-based; details: INC-5, 24 h
Summary of the method: (§1)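 Epimastigotes at 1 × 10⁵/ml were exposed to compound for 24 h at 28 °C. Compounds were taken from 10 mg/mL DMSO stocks and diluted in sterile water, with final DMSO at most 1%. Concentrations were […], with DMSO-treated parasite controls. Viability was read by resazurin fluorescence (535/590 nm). Runs were in duplicate and IC50 was derived.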

Trypanosoma cruzi [3] = assay: Antitrypanosomal activity against epimastigote forms of Trypanosoma cruzi NINOA isolated from chagas disease patient after 24 hrs by resazurin dye based spectrophotometric analysis; type: functional, organism-based; summary of the method: as §1
[4] = Solubility of the compound in DMSO at 200 uM; type: physicochemical
[5] = biological target: Triosephosphate isomerase (Homo sapiens) (UniProt P60174); assay: Inhibition of recombinant human triosephosphate isomerase assessed as reduction of DHAP at 100 uM after 2 hrs by measuring NADH consumption by alpha-glycerolphosphate dehydrogenase coupled assay
Summary of the method: (§2)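 Recombinant TIM (T. cruzi or human) at 5 µg/mL was preincubated with compound at 36 °C in 100 mM triethanolamine, 10 mM EDTA, pH 7.4, with compound dissolved in 10% DMSO. After 2 h, 1 µL was transferred into 1 mL of activity mix. Activity was measured as NADH consumed by α-glycerolphosphate dehydrogenase reducing DHAP. Controls were enzyme alone, substrate alone, and enzyme plus DMSO.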

[6] = biological target: Triosephosphate isomerase, glycosomal (Trypanosoma cruzi) (UniProt P52270); assay: Inhibition of recombinant Trypanosoma cruzi triosephosphate isomerase assessed as reduction of DHAP at 100 uM after 2 hrs by measuring NADH consumption by alpha-glycerolphosphate dehydrogenase coupled assay; summary of the method: as §2
[7] = biological target: Triosephosphate isomerase, glycosomal (Trypanosoma cruzi, UniProt P52270); assay: Inhibition of recombinant Trypanosoma cruzi triosephosphate isomerase assessed as reduction of DHAP after 2 hrs by measuring NADH consumption by alpha-glycerolphosphate dehydrogenase coupled assay; summary of the method: as §2
[8] = biological target: Triosephosphate isomerase, glycosomal (Trypanosoma cruzi) (UniProt P52270); assay: Inhibition of recombinant Trypanosoma cruzi triosephosphate isomerase assessed as reduction of DHAP at 200 uM after 2 hrs by measuring NADH consumption by alpha-glycerolphosphate dehydrogenase coupled assay; summary of the method: as §2
[9] = biological target: Triosephosphate isomerase (Homo sapiens) (UniProt P60174); assay: Inhibition of recombinant human triosephosphate isomerase assessed as reduction of DHAP at 200 uM after 2 hrs by measuring NADH consumption by alpha-glycerolphosphate dehydrogenase coupled assay; summary of the method: as §2

Sequence of Triosephosphate isomerase, glycosomal (P52270 whole entry): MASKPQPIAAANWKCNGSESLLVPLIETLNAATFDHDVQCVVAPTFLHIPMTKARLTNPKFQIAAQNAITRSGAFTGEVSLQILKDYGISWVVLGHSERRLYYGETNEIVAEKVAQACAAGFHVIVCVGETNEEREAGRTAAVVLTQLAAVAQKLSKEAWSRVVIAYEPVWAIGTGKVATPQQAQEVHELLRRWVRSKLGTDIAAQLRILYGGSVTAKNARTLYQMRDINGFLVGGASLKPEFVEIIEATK
Sequence of Triosephosphate isomerase, glycosomal (Trypanosoma cruzi) (P52270 whole entry): as above
Sequence of Triosephosphate isomerase (Homo sapiens) (P60174 whole entry): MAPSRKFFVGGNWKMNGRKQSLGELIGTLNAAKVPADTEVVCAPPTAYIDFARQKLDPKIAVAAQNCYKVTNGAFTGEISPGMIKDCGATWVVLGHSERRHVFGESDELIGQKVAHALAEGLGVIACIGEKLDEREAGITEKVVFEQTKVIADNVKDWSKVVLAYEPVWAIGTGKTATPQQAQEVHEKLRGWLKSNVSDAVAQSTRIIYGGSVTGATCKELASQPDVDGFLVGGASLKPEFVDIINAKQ

Row | IC50 (Trypanosoma cruzi [2]) [µM] | IC50 (Trypanosoma cruzi [3]) [µM] | solubility [4] | inhibition [6] [%] | inhibition [8] [%] | SMILES | CC50 at 24 h [1] [µM] | other results
1 | 48.9 | 120 |  |  | 59 | COC(=O)c1cc2nc(SCC(=O)Nc3nccs3)[nH]c2cc1Cl | 104 | IC50 [7]: 223 µM; inhibition [9]: 0%
2 |  |  | Insoluble | 21 |  | COC(=O)c1cc2nc(SCC(=O)Nc3cccc(Cl)n3)[nH]c2cc1Cl |  | 
3 |  |  | Insoluble | 4 |  | COC(=O)c1cc2nc(SCC(=O)Nc3ccc(OC)cn3)[nH]c2cc1Cl |  | 
4 | 28.7 | 98.8 |  |  | 68 | COC(=O)c1cc2nc(SCC(=O)Nc3cnccn3)[nH]c2cc1Cl | 135 | IC50 [7]: 82 µM; inhibition [9]: 6%
5 | 95 | 124 | Insoluble | 41 |  | COC(=O)c1cc2nc(SCC(=O)Nc3ccc(Cl)cn3)[nH]c2cc1Cl | 82.7 | inhibition [5]: 0%
6 |  |  | Insoluble | 0 |  | COC(=O)c1cc2nc(SCC(=O)Nc3cccc(C)n3)[nH]c2cc1Cl |  | 
7 |  |  |  |  | 33 | COC(=O)c1cc2nc(SCC(=O)Nc3ccccc3)[nH]c2cc1Cl |  | 
8 |  |  |  |  | 10 | COC(=O)c1cc2nc(SCC(=O)Nc3ccccn3)[nH]c2cc1Cl |  | 
9 |  |  |  |  | 0 | COC(=O)c1cc2nc(SCC(=O)Nc3ncccn3)[nH]c2cc1Cl |  | 
10 |  |  |  |  | 33 | COC(=O)c1cc2nc(SCC(=O)Nc3ccncc3)[nH]c2cc1Cl |  | 

The next lines start with the compound.

Row | SMILES | IC50 (Trypanosoma cruzi [2]) [µM] | IC50 (Trypanosoma cruzi [3]) [µM] | solubility [4] | inhibition [6] [%] | inhibition [8] [%] | CC50 at 24 h [1] [µM] | other results
11 | COC(=O)c1cc2nc(SCC(=O)Nc3ccc(Cl)cc3)[nH]c2cc1Cl | 186 | 57 | Insoluble | 65 |  | 90.4 | inhibition [5]: 0%
12 | CC1CS(=O)(=O)CCN1/N=C/c1ccc([N+](=O)[O-])o1 (centres undefined) [NIFURTIMOX] | 50.8 | 89.8 |  |  |  | 132 | 
13 | COC(=O)c1cc2nc(SCC(=O)Nc3ccc([N+](=O)[O-])cn3)[nH]c2cc1Cl |  |  | Insoluble | 0 |  |  | 
14 | COC(=O)c1cc2nc(SCC(=O)Nc3cccc(C(N)=O)n3)[nH]c2cc1Cl |  |  | Insoluble | 0 |  |  | 
15 | O=C(CSc1nc2cc(Oc3cccc4ccccc34)c(Cl)cc2[nH]1)Nc1ncc([N+](=O)[O-])s1 |  |  |  |  | 48 |  | 
16 | COC(=O)c1ccc2nc(SCC(=O)Nc3ncc([N+](=O)[O-])s3)[nH]c2c1 |  |  |  |  | 52 |  | 
17 | COC(=O)c1cc2nc(SCC(=O)Nc3ncc([N+](=O)[O-])s3)[nH]c2cc1Cl | 42.5 | 95.4 |  |  | 69 | 84.9 | IC50 [7]: 77 µM; inhibition [9]: 15%
